How the values were obtained:
[1] = target: Fibroblast growth factor 2 (Homo sapiens, UniProt P09038); assay: Binding affinity for FGF2 by BIAcore solution affinity assay
Outline: (§1)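 Surface plasmon resonance solution affinity assay: growth factor preequilibrated with ligand in solution, then injected; specific binding after background subtraction converted to free protein concentration under mass-transport conditions. Kd derived assuming 1:1 stoichiometry; duplicates averaged where measured.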

[2] = target: T1, Vascular endothelial growth factor A, long form (Homo sapiens, UniProt P15692); assay: Binding affinity for VEGF by BIAcore solution affinity assay; outline: as §1
T1 sequence (P15692 whole entry): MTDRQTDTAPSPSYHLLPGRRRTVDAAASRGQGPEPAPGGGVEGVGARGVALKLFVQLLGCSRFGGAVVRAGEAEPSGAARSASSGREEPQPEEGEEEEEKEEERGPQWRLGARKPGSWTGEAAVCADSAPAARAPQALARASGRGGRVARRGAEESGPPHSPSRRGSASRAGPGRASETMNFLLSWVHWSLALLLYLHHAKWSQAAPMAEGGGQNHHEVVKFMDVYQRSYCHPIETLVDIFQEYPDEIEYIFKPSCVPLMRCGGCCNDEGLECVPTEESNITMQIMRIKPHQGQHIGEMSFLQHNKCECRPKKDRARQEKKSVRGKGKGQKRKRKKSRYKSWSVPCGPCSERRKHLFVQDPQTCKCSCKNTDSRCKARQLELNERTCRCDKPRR

[3] = target: Fibroblast growth factor 1 (Homo sapiens, UniProt P05230); assay: Binding affinity for FGF1 by BIAcore solution affinity assay; outline: as §1
Heparanase = target: T2, Heparanase (Homo sapiens, UniProt Q9Y251); assay: Inhibitory activity against human platelet heparanase by Microcon ultrafiltration assay
T2 sequence (Q9Y251 whole entry): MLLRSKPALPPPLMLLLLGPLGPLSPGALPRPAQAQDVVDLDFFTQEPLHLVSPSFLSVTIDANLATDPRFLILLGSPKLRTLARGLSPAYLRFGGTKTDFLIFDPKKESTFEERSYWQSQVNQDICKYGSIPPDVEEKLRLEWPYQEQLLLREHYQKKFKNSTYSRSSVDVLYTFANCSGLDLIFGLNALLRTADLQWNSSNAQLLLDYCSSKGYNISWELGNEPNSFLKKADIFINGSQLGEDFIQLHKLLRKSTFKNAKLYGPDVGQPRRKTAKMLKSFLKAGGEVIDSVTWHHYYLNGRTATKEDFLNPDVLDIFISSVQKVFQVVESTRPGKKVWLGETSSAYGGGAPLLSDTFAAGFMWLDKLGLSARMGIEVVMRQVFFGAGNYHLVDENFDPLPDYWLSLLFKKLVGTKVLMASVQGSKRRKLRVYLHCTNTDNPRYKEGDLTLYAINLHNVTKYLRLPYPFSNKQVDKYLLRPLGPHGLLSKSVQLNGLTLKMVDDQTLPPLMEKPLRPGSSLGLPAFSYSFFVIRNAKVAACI
Outline: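 Platelet-derived heparanase (100 ng) in 40 mM acetate pH 5.0, 0.1 mg/mL BSA with inhibitor, preequilibrated 10 min at 22 °C. Started with 5 μM [3H]HS, 4 h at 22 °C. Cleaved fragments separated by 10 kDa ultrafiltration and counted; activity = 4 h minus time-0 filtrate, compared with inhibitor-free control. IC50.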

Human alphaherpesvirus 1 [4] = assay: Inhibition of cell to cell spread of HSV1; type: functional, organism-based, Human herpesvirus 1 strain KOS; details: Human alphaherpesvirus 1, KOS321
Outline: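 African green monkey kidney monolayers infected with HSV-1 KOS321, then 5-fold compound dilutions (0.032–20 μM) in serum-free overlay for 3 days at 37 °C. Area of 20 plaques measured from images, expressed relative to mock-treated cells. IC50 derived.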

Human alphaherpesvirus 1 [5] = assay: Inhibition of HSV1 infection; type: functional, organism-based, Human herpesvirus 1 strain KOS; details: Human alphaherpesvirus 1, KOS321
Rattus norvegicus = assay: Plasma concentration in male Sprague-Dawley rat administered with 2.5 mg/kg, iv; type: ADME, organism-based; design: dose 2.5 mg/kg, route intravenous; details: in vivo
Outline: (§2)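 Plasma sampled predose to 48 h, counted in triplicate by liquid scintillation, no decay correction; <3× background excluded. Apparent parameters from notionally linear log-concentration phase; mean ± SD, n = 4.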

[6] = Area under curve (0-12h) male Sprague-Dawley rat administered with 2.5 mg/kg, iv; type: ADME, organism-based; design: time < 12 hr, dose 2.5 mg/kg, route intravenous; details: in vivo; outline: as §2
[7] = Half life in male Sprague-Dawley rat administered with 2.5 mg/kg, iv; type: ADME, organism-based; design: dose 2.5 mg/kg, route intravenous; details: in vivo; outline: as §2
[8] = Volume of distribution in male Sprague-Dawley rat administered with 2.5 mg/kg, iv; type: ADME, organism-based; design: dose 2.5 mg/kg, route intravenous; details: in vivo, read-out: Vdss; outline: as §2
[9] = Clearance in male Sprague-Dawley rat administered with 2.5 mg/kg, iv; type: ADME, organism-based; design: dose 2.5 mg/kg, route intravenous; details: in vivo; outline: as §2

Sequence of Fibroblast growth factor 2 (P09038 143-288 limits assumed): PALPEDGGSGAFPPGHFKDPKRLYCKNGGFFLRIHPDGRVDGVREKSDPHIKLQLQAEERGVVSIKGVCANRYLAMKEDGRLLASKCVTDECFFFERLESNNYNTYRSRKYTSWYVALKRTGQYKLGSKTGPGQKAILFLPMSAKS
Sequence of Fibroblast growth factor 1 (P05230 whole entry): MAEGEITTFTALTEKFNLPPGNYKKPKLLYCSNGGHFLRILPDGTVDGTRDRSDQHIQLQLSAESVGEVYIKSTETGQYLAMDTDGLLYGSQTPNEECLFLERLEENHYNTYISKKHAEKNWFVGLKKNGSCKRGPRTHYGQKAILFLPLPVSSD

Kd [1]	Kd [2]	Kd [3]	IC50 (Heparanase)	IC50 (Human alphaherpesvirus 1 [4])	IC50 (Human alphaherpesvirus 1 [5])	Cp (Rattus norvegicus)	AUC(0-t) at 12 h [6]	half-life [7]	Vd [8]	clearance [9]	Compound
68 nM	1.7 nM	0.144 nM	1640 nM	400 nM	1000 nM	35600 ng/mL	29700 ng·h/mL	66 min	0.0229 L	1.39 mL/min/kg	CCCCCCCCO[C@H]1O[C@H](CO)[C@@H](O)[C@H](O)[C@@H]1O[C@H]1O[C@H](CO)[C@@H](O)[C@H](O[C@H]2O[C@H](CO)[C@@H](O)[C@H](O[C@H]3O[C@H](CO)[C@@H](O)[C@H](O[C@H]4O[C@H](CO)[C@@H](O)[C@H](O)[C@@H]4O)[C@@H]3O)[C@@H]2O)[C@@H]1O
84 nM	7.2 nM	0.39 nM	1850 nM	3000 nM	2000 nM	14000 ng/mL	6500 ng·h/mL	47.4 min	0.0551 L	6.33 mL/min/kg	O=C(CCCC[C@@H]1SC[C@@H]2NC(=O)N[C@@H]21)NCCCCCC(=O)N[C@H]1O[C@H](CO)[C@@H](O)[C@H](O)[C@@H]1O[C@H]1O[C@H](CO)[C@@H](O)[C@H](O[C@H]2O[C@H](CO)[C@@H](O)[C@H](O[C@H]3O[C@H](CO)[C@@H](O)[C@H](O[C@H]4O[C@H](CO)[C@@H](O)[C@H](O)[C@@H]4O)[C@@H]3O)[C@@H]2O)[C@@H]1O
86 nM	1.7 nM	0.12 nM	1830 nM	1000 nM	2000 nM	20500 ng/mL	12600 ng·h/mL	49.8 min	0.0384 L	3.32 mL/min/kg	OC[C@H]1O[C@H](O[C@@H]2[C@H](O)[C@@H](O[C@@H]3[C@H](O)[C@@H](O[C@@H]4[C@H](O)[C@@H](O[C@@H]5[C@@H](OCc6ccccc6)O[C@H](CO)[C@@H](O)[C@@H]5O)O[C@H](CO)[C@H]4O)O[C@H](CO)[C@H]3O)O[C@H](CO)[C@H]2O)[C@@H](O)[C@@H](O)[C@@H]1O
112 nM	7.1 nM	0.66 nM	2020 nM	5000 nM	7000 nM	–	–	–	–	–	O=C(COc1ccccc1)N[C@H]1O[C@H](CO)[C@@H](O)[C@H](O)[C@@H]1O[C@H]1O[C@H](CO)[C@@H](O)[C@H](O[C@H]2O[C@H](CO)[C@@H](O)[C@H](O[C@H]3O[C@H](CO)[C@@H](O)[C@H](O[C@H]4O[C@H](CO)[C@@H](O)[C@H](O)[C@@H]4O)[C@@H]3O)[C@@H]2O)[C@@H]1O

From ChEMBL document CHEMBL1140436, “Synthesis, biological activity, and preliminary pharmacokinetic evaluation of analogues of a phosphosulfomannan angiogenesis inhibitor (PI-88)” (J Med Chem, 2005)
